Measurements: ChEMBL document CHEMBL1148955, “Chemical constituents from the Colombian medicinal plant Maytenus laevis” (2004)
Activity calls are given as the source filed them. No cut-off for these calls is given here.

How the values were obtained:
PBMC [1] = experiment: Induction of IL4 production in human PBMC at 10 ug/ml after 48 hrs by ELISA; assay type: functional, cell-based
Outline: (§1)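 PBMCs were isolated from heparinized venous blood by Ficoll-Hypaque density gradient centrifugation. Cells were cultured at 1 × 10^6/mL in RPMI 1640 with 10% fetal calf serum, with or without compound at 1 or 10 µg/mL, for 48 h at 37 °C. Cytokines in the culture supernatants were measured by commercial ELISA kits.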

PBMC [2] = experiment: Induction of TNFalpha production in human PBMC at 10 ug/ml after 48 hrs by ELISA; assay type: functional; outline: as §1
PBMC [3] = experiment: Induction of IL10 production in human PBMC at 10 ug/ml after 48 hrs by ELISA; assay type: functional, cell-based; outline: as §1
PBMC [4] = experiment: Induction of IL4 production in human PBMC at 1 ug/ml after 48 hrs by ELISA; assay type: functional, cell-based; outline: as §1
PBMC [5] = experiment: Induction of IL6 production in human PBMC at 10 ug/ml after 48 hrs by ELISA; assay type: functional; outline: as §1
PBMC [6] = experiment: Induction of IFN-gamma production in human PBMC at 10 ug/ml after 48 hrs by ELISA; assay type: functional, cell-based; outline: as §1
PBMC [7] = experiment: Induction of IL12 production in human PBMC at 10 ug/ml after 48 hrs by ELISA; assay type: functional; outline: as §1
PBMC [8] = experiment: Induction of TNFalpha production in human PBMC at 1 ug/ml after 48 hrs by ELISA; assay type: functional; outline: as §1
PBMC [9] = experiment: Induction of IL10 production in human PBMC at 1 ug/ml after 48 hrs by ELISA; assay type: functional, cell-based; outline: as §1
PBMC [10] = experiment: Induction of IL6 production in human PBMC at 1 ug/ml after 48 hrs by ELISA; assay type: functional; outline: as §1
PBMC [11] = experiment: Induction of IL12 production in human PBMC at 1 ug/ml after 48 hrs by ELISA; assay type: functional; outline: as §1
PBMC [12] = experiment: Induction of IFN-gamma production in human PBMC at 1 ug/ml after 48 hrs by ELISA; assay type: functional, cell-based; outline: as §1

CC1(C)[C@H](O)CC[C@]2(C)[C@H]3CC=C4[C@@H]5C[C@](C)(C(=O)O)C[C@H](O)[C@]5(C)CC[C@@]4(C)[C@]3(C)CC[C@@H]12 [TRIPTOCALLIC ACID D]
Activity (PBMC [1]): inactive
Activity (PBMC [2]): <7.8 pg/mL
Activity (PBMC [3]): inactive
Activity (PBMC [4]): inactive
Activity (PBMC [5]): <7.8 pg/mL
Activity (PBMC [6]): inactive
Activity (PBMC [7]): <7.8 pg/mL
Activity (PBMC [8]): <7.8 pg/mL
Activity (PBMC [9]): inactive
Activity (PBMC [10]): 793.2 pg/mL
Activity (PBMC [11]): <7.8 pg/mL
Activity (PBMC [12]): inactive

CC1(C)C(=O)CC[C@]2(C)[C@H]3CC=C4[C@@H]5C[C@]6(C)C[C@@H](OC6=O)[C@]5(C)CC[C@@]4(C)[C@]3(C)CC[C@@H]12 [WILFORLIDE B]
Activity (PBMC [1]): inactive
Activity (PBMC [2]): <7.8 pg/mL
Activity (PBMC [3]): inactive
Activity (PBMC [4]): inactive
Activity (PBMC [5]): 451.1 pg/mL
Activity (PBMC [6]): inactive
Activity (PBMC [7]): <7.8 pg/mL
Activity (PBMC [8]): <7.8 pg/mL
Activity (PBMC [9]): inactive
Activity (PBMC [10]): 1477.6 pg/mL
Activity (PBMC [11]): <7.8 pg/mL
Activity (PBMC [12]): inactive
